Measured values taken from publication PMC10405366 (Molecular pharmaceutics, 2023).

Assays:
[1] = system: female athymic nude (nu/nu) mice; assay: Tolerability study: hematology; format: in vivo, mouse
Procedure, shortened: (§1)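 Athymic nude mice (n = 5 per group) received test compound or the Tween80:Captex200:saline vehicle IP every 2 days for 14 days. About 2–4 h after the last dose, mice were killed with CO2 and blood was drawn by cardiac puncture. Complete blood counts and serum chemistry were run by a pathology core. Values are given as means ± SD, n = 3–5.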

[2] = system: female athymic nude (nu/nu) mice; assay: Tolerability study: serum chemistry; format: in vivo, mouse
Procedure, shortened: as §1

[3] = Mouse pharmacokinetics, plasma LC-MS/MS; format: in vivo; conditions: IV 0.285 mg/kg, initial PK time points, female C57BL/6 mice
[4] = system: MDA-MB-435; assay: Cell viability assay; format: cell-based, human; conditions: MDA-MB-435
Procedure, shortened: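 RPMI1640 (OVCAR3, OVCAR4, MDA-MB-435) or DMEM (OVCAR8, MDA-MB-231) was used, with 10% FBS and penicillin/streptomycin. Cells were STR-validated and kept below 20 passages. Cells were plated at 5000 per well overnight, then given test compound at final 0.95–250 nM (nine levels, 0.5% DMSO) for 72 h at 37 °C. Viability was read by CellTiter-Blue absorbance, and IC50 was taken relative to DMSO. Paclitaxel (0.39–100 nM) was the control, with three biological replicates.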

[5] = system: OVCAR4; assay: 2D foci assay; format: cell-based, human; conditions: OVCAR4, 50 nM for 8 h, two weeks colony formation, relative to vehicle
Procedure, shortened: (§2)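 Cells were seeded at 200 per 60 mm dish and left to attach overnight. They were then exposed for 8 h to test compound (50 nM), DMSO vehicle or paclitaxel (10 nM). Medium was replaced and cells grew drug-free for about two weeks (15 days). Colonies were fixed in 4% paraformaldehyde, stained with 0.05% crystal violet, imaged and counted. There were three biological replicates, compared with vehicle by Dunnett's test.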

[6] = system: OVCAR8; assay: 2D foci assay; format: cell-based, human; conditions: OVCAR8, 50 nM for 8 h, two weeks colony formation, relative to vehicle
Procedure, shortened: as §2

[7] = 0.114 mg/kg IP every 2 days, 14 days
[8] = 0.285 mg/kg IP every 2 days, 14 days
[9] = 1.14 mg/kg IP every 2 days, removed at 8 days
[10] = 0.570 mg/kg IP every 2 days, removed day 13

## CN1C(=O)[C@]23SS[C@@]1(C)C(=O)N2[C@H]1Nc2ccccc2[C@@]1([C@@]12c4ccccc4N[C@@H]1N1C(=O)[C@]4(C)SS[C@]1(C(=O)N4C)[C@H]2OC(=O)CCC(=O)O)[C@@H]3O [verticillin A succinate]
[1]; [7]
  MCH: 14.6 ± 0.2 pg
  MCHC: 32.8 ± 0.6 g/dL
  MCV: 44.4 ± 1.2 fL
  MPV: 7.9 ± 0.2 fL
  PCT: 0.754 ± 0.093%
  PDW: 47.5 ± 2.5%
  RBC: 8.95 ± 0.15 M/μL
  RDW: 13.9 ± 0.4%
  Reticulocyte #: 11.3 ± 12.9 K/μL
  WBC #: 6.52 ± 1.73 K/μL
  basophil #: 0.01 ± 0.01 K/μL
  eosinophil #: 0.01 ± 0.01 K/μL
  hematocrit: 39.7 ± 1.4%
  hemoglobin: 13.0 ± 0.2 g/dL
  lymphocyte #: 3.81 ± 1.09 K/μL
  monocyte #: 0.36 ± 0.10 K/μL
  neutrophil #: 2.33 ± 0.63 K/μL
  nucleated RBCs #: 0 ± 0 K/μL
  platelet #: 954 ± 118 K/μL
  reticulocyte: 0.13 ± 0.14%
[1]; [8]
  MCH: 14.7 ± 0.2 pg
  MCHC: 32.9 ± 0.8 g/dL
  MCV: 44.7 ± 0.9 fL
  MPV: 7.7 ± 0.07 fL
  PCT: 0.722 ± 0.072%
  PDW: 48.2 ± 2.2%
  RBC: 9.15 ± 0.22 M/μL
  RDW: 14.1 ± 0.6%
  Reticulocyte #: 6.3 ± 13.7 K/μL
  WBC #: 5.99 ± 1.11 K/μL
  basophil #: 0.01 ± 0.01 K/μL
  eosinophil #: 0.02 ± 0.02 K/μL
  hematocrit: 40.9 ± 1.2%
  hemoglobin: 13.5 ± 1.8 g/dL
  lymphocyte #: 3.12 ± 1.25 K/μL
  monocyte #: 0.20 ± 0.08 K/μL
  neutrophil #: 2.64 ± 0.54 K/μL
  nucleated RBCs #: 0 ± 0 K/μL
  platelet #: 938 ± 98 K/μL
  reticulocyte: 0.07 ± 0.15%
[1]; [9]
  MCH: 15.3 ± 0.4 pg
  MCHC: 32.5 ± 1.1 g/dL
  MCV: 47.2 ± 1.6 fL
  MPV: 7.4 ± 0.1 fL
  PCT: 0.701 ± 0.202%
  PDW: 51.5 ± 1.4%
  RBC: 9.49 ± 0.49 M/μL
  RDW: 15.1 ± 0.2%
  Reticulocyte #: 0 ± 0 K/μL
  WBC #: 6.80 ± 1.14 K/μL
  basophil #: 0.07 ± 0.10 K/μL
  eosinophil #: 0.10 ± 0.16 K/μL
  hematocrit: 44.7 ± 2.7%
  hemoglobin: 14.5 ± 0.42 g/dL
  lymphocyte #: 2.19 ± 0.61 K/μL
  monocyte #: 0.18 ± 0.04 K/μL
  neutrophil #: 4.26 ± 0.56 K/μL
  nucleated RBCs #: 0 ± 0 K/μL
  platelet #: 947 ± 271 K/μL
  reticulocyte: 0 ± 0%
[2]; [7]
  ALP: 139 ± 9 U/L
  ALT: 39 ± 6 U/L
  AST: 88 ± 10 U/L
  BUN: 20 ± 1 mg/dL
  GGT: 8 ± 0 U/L
  albumin: 3.7 ± 0.2 g/dL
  amylase: 1039 ± 215 U/L
  calcium: 11.8 ± 0.3 mg/dL
  cholesterol: 141 ± 12 mg/dL
  creatine kinase: 160 ± 37 U/L
  creatinine: 0.43 ± 0.02 mg/dL
  globulin: 2.1 ± 0.2 g/dL
  glucose: 225 ± 28 mg/dL
  lipase: 55 ± 44 U/L
  phosphorous: 11.7 ± 0.8 mg/dL
  total bilirubin: 0.3 ± 0.1 mg/dL
  total protein: 5.8 ± 0.3 g/dL
  triglyceride: 247 ± 70 mg/dL
[2]; [8]
  ALP: 133 ± 19 U/L
  ALT: 47 ± 13 U/L
  AST: 125 ± 18 U/L
  BUN: 15 ± 1 mg/dL
  GGT: 0 ± 1 U/L
  albumin: 3.4 ± 0.2 g/dL
  amylase: 1208 ± 75 U/L
  calcium: 11.2 ± 0.7 mg/dL
  cholesterol: 146 ± 13 mg/dL
  creatine kinase: 214 ± 28 U/L
  creatinine: 0.42 ± 0.8 mg/dL
  globulin: 2.0 ± 0.2 g/dL
  glucose: 235 ± 10 mg/dL
  lipase: 74 ± 5 U/L
  phosphorous: 11.9 ± 0.8 mg/dL
  total bilirubin: 0.3 ± 0.0 mg/dL
  total protein: 5.4 ± 0.3 g/dL
  triglyceride: 262 ± 68 mg/dL
[2]; [10]
  ALP: 89 ± 13 U/L
  ALT: 48 ± 25 U/L
  AST: 254 ± 138 U/L
  BUN: 24 ± 8 mg/dL
  GGT: 4 ± 3 U/L
  albumin: 2.6 ± 0.9 g/dL
  amylase: 1203 ± 240 U/L
  calcium: 11.5 ± 0.9 mg/dL
  cholesterol: 115 ± 23 mg/dL
  creatine kinase: 1916 ± 1915 U/L
  creatinine: 0.29 ± 0.05 mg/dL
  globulin: 2.6 ± 1.1 g/dL
  glucose: 172 ± 49 mg/dL
  phosphorous: 15.5 ± 1.4 mg/dL
  total bilirubin: 0.4 ± 0.1 mg/dL
  total protein: 5.2 ± 0.4 g/dL
  triglyceride: 128 ± 38 mg/dL
[2]; [9]
  ALP: 74 ± 12 U/L
  ALT: 121 ± 145 U/L
  AST: 420 ± 438 U/L
  BUN: 24 ± 4 mg/dL
  GGT: 6 ± 4 U/L
  albumin: 2.4 ± 0.8 g/dL
  amylase: 1221 ± 520 U/L
  calcium: 7.2 ± 5.3 mg/dL
  cholesterol: 111 ± 10 mg/dL
  creatine kinase: 582 ± 384 U/L
  creatinine: 0.26 ± 0.05 mg/dL
  globulin: 2.5 ± 0.8 g/dL
  glucose: 141 ± 62 mg/dL
  lipase: 84 ± 64 U/L
  phosphorous: 12.2 ± 1.0 mg/dL
  total bilirubin: 0.5 ± 0.3 mg/dL
  total protein: 4.9 ± 0.4 g/dL
  triglyceride: 266 ± 160 mg/dL
[3]
  plasma concentration: < 3 nM
[4]
  cytotoxic activity: pronounced cytotoxic activities
[5]
  foci formation: completely abrogated foci formation
[6]
  foci formation: completely abrogated foci formation
